Measured values as given in publication PMC10922102 (Cell chemical biology, 2023).

Columns and labels:
DHFR-HiBiT = target: T1, DHFR-HiBiT (Homo sapiens, UniProt P00374); experiment: DHFR HiBiT assay; format: cell-based; settings: for Degradation potency (pDC50): DHFR-HiBiT, 24 h, 30°C, mean ±SD, three independent experiments, ND = not determined (inactive); for Emax: HBL1, read-out: Assay max response (%)
T1 sequence (P00374 1-187): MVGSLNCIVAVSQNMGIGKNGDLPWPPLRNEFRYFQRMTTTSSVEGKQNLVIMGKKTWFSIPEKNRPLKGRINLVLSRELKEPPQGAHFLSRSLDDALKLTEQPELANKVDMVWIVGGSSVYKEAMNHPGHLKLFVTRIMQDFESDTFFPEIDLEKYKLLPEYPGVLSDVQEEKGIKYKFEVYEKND

[1] = target: T2, recombinant human DHFR•NADPH complex (Homo sapiens, UniProt P00374); experiment: Fluorescence polarization; format: binding
T2 sequence (P00374 1-187): T1 sequence (P00374 1-187)

MOLT-4 cells = experiment: CellTiter-Glo cytotoxicity in MOLT-4 cells; format: cell-based, human
in vitro = settings: human
HBL-1 cells [2] = settings: human, 72 h
HEK-293 cells = experiment: Live-cell imaging of cell growth; format: cell-based, human; settings: live-cell imaging over 120 h
[3] = system: MTX resistant (MTX^R) HBL-1 cells; experiment: Cell viability of MTX resistant; format: cell-based, human
HBL-1 cells [4] = experiment: cells; settings: Homo sapiens, HBL1, read-out: EC50 in MTX-sensitive HBL-1 cells
[5] = system: MTX sensitive (MTX^S) HBL-1 cells; experiment: Cell viability of MTX sensitive; format: cell-based; settings: Homo sapiens, HBL1, read-out: EC50, cell viability
HBL-1 cells [6] = experiment: Folate cytotoxicity dependence; format: cell-based, human
HBL-1 cells [7] = experiment: Targeted metabolomics; format: cell-based, human; settings: folate-replete media, 0.1 or 0.5 μM, 24 h
Summary of the method: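 HBL-1 cells were expanded in RPMI 1640 with 1 mM HEPES, 100 U/mL penicillin, 100 µg/mL streptomycin and 10% FBS at 37 °C, 5% CO2. Metabolites were eluted by LC-MS/MS gradient. Buffer A was acetonitrile and Buffer B was 5% acetonitrile with 20 mM ammonium acetate, pH 9.0. The gradient started at 85% A and fell to 50% A by 17 min.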

DHFR = target: T3, DHFR (Homo sapiens, UniProt P00374); experiment: Western blot analysis of cellular DHFR; format: cell-based
T3 sequence (P00374 1-187): T1 sequence (P00374 1-187)

cellular DHFR = target: T4, cellular DHFR (Homo sapiens, UniProt P00374); experiment: Label-free quantitative proteomics of HBL-1 cells; format: cell-based; settings: 1 μM, 24 h
T4 sequence (P00374 1-187): T1 sequence (P00374 1-187)

Row | Structure (SMILES) | Degradation potency (pDC50) (DHFR-HiBiT; HBL-1 cells) | Emax (DHFR-HiBiT) | IC50 [1] | EC50 at 72 h (in vitro) | Cytotoxicity efficacy (viability, %CTG) (HBL-1 cells [2]) | other results
1 | CN(Cc1cnc2nc(N)nc(N)c2n1)c1ccc(C(=O)N[C@@H](CCC(=O)NCCOCCOCCOCCNC(=O)COc2cccc3c2C(=O)N(C2CCC(=O)NC2=O)C3=O)C(=O)O)cc1 (stereo partly drawn) [Compound 3, (19S)-19-(4-(((2,4-diaminopteridin-6-yl)methyl)(methyl)amino)benzamido)-1-((2-(2,6-dioxopiperidin-3-yl)-1,3-dioxoisoindolin-4-yl)oxy)-2,16-dioxo-6,9,12-trioxa-3,15-diazaicosan-20-oic acid] | 6.27 ±0.21 | -40.6 ± 1.8% | 43.7 nM | 2820 nM | −72.1 ±7.9% | DHFR concentration in the HiBiT assay, % of DMSO control (DHFR-HiBiT; 24 h treatment, HBL-1 cells): ~ 40%; CTG cytotoxicity compared to PROTAC 4 (MOLT-4 cells): more cytotoxic than PROTAC 4 by an order of magnitude; cytotoxicity compared to PROTAC 4 (HBL-1 cells [2]): an order of magnitude improvement in cytotoxicity when compared to PROTAC 4
2 | CN(Cc1cnc2nc(N)nc(N)c2n1)c1ccc(C(=O)N[C@@H](CC(F)C(=O)O)C(=O)O)cc1 (stereo partly drawn) [FMTX, 2, (2S)-2-(4-(((2,4-diaminopteridin-6-yl)methyl)(methyl)amino)benzamido)-4-fluoropentanedioic acid, reference compound] |  | 53.9 ± 5.2% | 93.3 nM | 1050 nM | −65.7 ±5.7% | effect on cellular confluence (HEK-293 cells): reduced cellular confluence beginning after 48 h of treatment
3 | CN(Cc1cnc2nc(N)nc(N)c2n1)c1ccc(C(=O)N[C@@H](CCC(=O)O)C(=O)O)cc1 [MTX, 1, Methotrexate, reference compound] |  |  |  | 61.7 nM | −68.7 ±5.7% | EC50 ([3]; Homo sapiens, HBL1, 240 h, read-out: EC50, cell viability): 4640 nM; EC50 (HBL-1 cells [4]): < 100 nM; EC50 [5]: 45.2 nM; increase of cytotoxicity in folate-depleted vs. folate-containing media (HBL-1 cells [6]): < 2 fold; cellular dUMP levels (HBL-1 cells [7]): significant increase in dUMP levels; effect on cellular confluence (HEK-293 cells): reduced cellular confluence beginning after 48 h of treatment
4 | CN1C(=O)CCC(N2C(=O)c3cccc(NCCCCCCCCNC(=O)CC[C@H](NC(=O)c4ccc(N(C)Cc5cnc6nc(N)nc(N)c6n5)cc4)C(=O)O)c3C2=O)C1=O (stereo partly drawn) [VSTX-IE3L, 7, N2-(4-(((2,4-diaminopteridin-6-yl)methyl)(methyl)amino)benzoyl)-N5-(8-((2-(1-methyl-2,6-dioxopiperidin-3-yl)-1,3-dioxoisoindolin-4-yl)amino)octyl)-L-glutamine] |  | 39.3 ± 6.6% | 25.1 nM |  | 6.2 ±4.4% | cytotoxicity in folic acid-free, replete and rescue conditions (HBL-1 cells [6]): did not exhibit appreciable toxicity in any of the conditions; change of cellular DHFR-HiBiT level (DHFR-HiBiT; HBL-1 cells): increase in cellular DHFR-HiBiT
5 | CN(Cc1cnc2nc(N)nc(N)c2n1)c1ccc(C(=O)NC(CCC(=O)O)C(=O)NCCCCCCCCNc2cccc3c2C(=O)N(C2CCC(=O)NC2=O)C3=O)cc1 (centres unmarked) [VSTX-αE3L, 8, 4-(4-(((2,4-diaminopteridin-6-yl)methyl)(methyl)amino)benzamido)-5-((8-((2-(2,6-dioxopiperidin-3-yl)-1,3-dioxoisoindolin-4-yl)amino)octyl)amino)-5-oxopentanoic acid] |  | 21.2 ± 2.5% | 7240 nM |  | −2.0 ±16.2% | cytotoxicity in folic acid-free, replete and rescue conditions (HBL-1 cells [6]): showed no cytotoxicity; change of cellular DHFR-HiBiT level (DHFR-HiBiT; HBL-1 cells): did not lead to appreciable changes in DHFR-HiBiT concentration

The next lines start with results.

Row | Degradation potency (pDC50) (DHFR-HiBiT; HBL-1 cells) | Emax (DHFR-HiBiT) | IC50 [1] | EC50 at 72 h (in vitro) | Structure (SMILES) | Cytotoxicity efficacy (viability, %CTG) (HBL-1 cells [2]) | other results
6 | 7.56 ±0.29 | -71.9 ± 2.1% |  | 5750 nM | COC(=O)[C@H](CCC(=O)NCCCCCCCCNc1cccc2c1C(=O)N(C1CCC(=O)NC1=O)C2=O)NC(=O)c1ccc(N(C)Cc2cnc3nc(N)nc(N)c3n2)cc1 (stereo partly drawn) [VSTX-ME, 9, Methyl N2-(4-(((2,4-diaminopteridin-6-yl)methyl)(methyl)amino)benzoyl)-N5-(8-((2-(2,6-dioxopiperidin-3-yl)-1,3-dioxoisoindolin-4-yl)amino)octyl)-L-glutaminate] | −26.8 ±22.7% | DHFR level by western blot (DHFR; 24 h, HBL-1, HEK-293, Jurkat, MOLT-4, DND-41, TALL-5 cells): consistently able to degrade DHFR across this cell panel at sub-micromolar concentrations; DHFR degradation by western blot in MTX^R cells (DHFR; MTX^R HBL-1 cells): remained capable of degrading DHFR in the MTX^R cells; effect on cell viability between parental (MTX^S) and MTX^R HBL-1 cell lines [3]: unchanged; change of cellular DHFR by proteomics (cellular DHFR): significant degradation of cellular DHFR; time of maximum DHFR-HiBiT depletion (DHFR-HiBiT; HBL-1 cells, time course 5 to 72 h): 24 h; cellular dUMP levels (HBL-1 cells [7]): only a modest increase; purine nucleotides ATP and GTP relative to untreated control (HBL-1 cells [7]): decreased
7 | 6.43 ±0.18 | -70.1 ± 0.4% | 85.1 nM | 21400 nM | CN(Cc1cnc2nc(N)nc(N)c2n1)c1ccc(C(=O)N[C@@H](CCC(=O)NCCCCCCCCNc2cccc3c2C(=O)N(C2CCC(=O)NC2=O)C3=O)C(=O)O)cc1 (stereo partly drawn) [Versortrexate (VSTX), 6, N2-(4-(((2,4-diaminopteridin-6-yl)methyl)(methyl)amino)benzoyl)-N5-(8-((2-(2,6-dioxopiperidin −3-yl)-1,3-dioxoisoindolin-4-yl)amino)octyl)-L-glutamine] | −45.7 ±26.9% | 
